In brackets after ≈: the same amount, converted by molar mass. Activity calls are given as the source filed them. The calls are words filed in the database; no cut-off is given here.
Legend:
HT-29 = assay: Antiproliferative activity against human HT-29 cells assessed as cell viability after 96 hrs by CellTiter-Glo luminescence assay; type: functional, cell-based; conditions: HT-29, 96 h
How it was run: (§1)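 Cells grown in 96-well plates with no compound or continuous exposure to 1.5–50 000 nM for 96 h. Growth was read by CellTiter-Glo luminescence. IC50 is the concentration giving 50% growth inhibition versus untreated cells. Two separate replicate experiments were run.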

U-937 = assay: Antiproliferative activity against human U937 cells assessed as cell viability after 96 hrs by CellTiter-Glo luminescence assay; type: functional, cell-based; conditions: U-937, 96 h; how it was run: as §1
HeLa [1] = assay: Induction of microfilament disruption in human HeLa cells at 20 ug/ml after 24 hrs by Hoechst staining-based fluorescence microscopic analysis; type: functional, cell-based
How it was run: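 HeLa cells (1500/well, 384-well) were seeded and incubated overnight at 37 °C, 5% CO2, then samples were pin-transferred. After 24 h cells were fixed in 4% formaldehyde for 20 min, permeabilised with 0.5% Triton X-100 for 10 min and blocked with 2% BSA. Actin was stained with rhodamine-phalloidin and DNA with Hoechst 33342. Images were taken by automated fluorescence microscopy at 10×.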

[2] = Antiproliferative activity against human H522-T1 cells assessed as cell viability after 96 hrs by CellTiter-Glo luminescence assay; type: functional, cell-based; conditions: H522-T1, 96 h; how it was run: as §1
MDA-MB-435 = assay: Antiproliferative activity against human MDA-MB-435 cells assessed as cell viability after 96 hrs by CellTiter-Glo luminescence assay; type: functional, cell-based; conditions: MDA-MB-435, 96 h; how it was run: as §1
[3] = tested on: Trypanosoma brucei brucei; assay: Antitrypanosomal activity against Trypanosoma brucei brucei clone 427-221a assessed as growth inhibition after 40 hrs by ATP-bioluminescence assay; type: functional, organism-based
How it was run: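 Bloodstream-form parasites (1×10^4/well) were grown in HMI-9 with 10% FBS, 10% Serum Plus and penicillin/streptomycin at 37 °C, 5% CO2. Samples were tested at 12.5 and 1.25 µg/mL, or serially diluted 25–0.001 µg/mL for IC50, at 0.5% final DMSO. Incubation was 40 h. ATP was read by CellTiter-Glo. Log10 signals were converted to % inhibition against 0.5% DMSO and 50 µM thimerosal controls, and curves were fitted.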

HeLa [4] = assay: Stabilization of microtubule in human HeLa cells at 20 ug/ml after 24 hrs by Hoechst staining-based fluorescence microscopic analysis; type: functional, cell-based
RAW264.7 [5] = assay: Cytotoxicity against mouse RAW264.7 cells assessed as cell viability […] by MTT assay; type: functional; conditions: in the assay text read “20 hrs” for “24 hrs”
How it was run: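 MTT test on extracts at 10 µg/mL and library fractions at 20 µg/mL, dissolved in DMSO. RAW264.7 cells were exposed for 20 h. MTT was then added for 2 h, the medium removed, formazan dissolved in DMSO, and absorbance read at 570 nm.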

RAW264.7 [6] = assay: Cytotoxicity against mouse RAW264.7 cells assessed as cell viability at 10 uM after 20 hrs by MTT assay
PC-3 = assay: Cytotoxicity against human PC3 cells assessed as cell viability at 10 uM after 24 hrs by MTT assay; type: functional, cell-based

| Structure (SMILES) | IC50 (HT-29) [µg/mL] | IC50 (U-937) [µg/mL] | Activity (HeLa [1]) | IC50 [2] [µg/mL] | IC50 (MDA-MB-435) [µg/mL] | IC50 [3] [µg/mL] | Activity (HeLa [4]) | Activity (RAW264.7 [5]) [µM] | Activity (RAW264.7 [6]) | Activity (PC-3) |
| --- | --- | --- | --- | --- | --- | --- | --- | --- | --- | --- |
| C[C@H]1CCC[C@]2(C)C(=O)/C(=C\C(=O)O)CC[C@]12C [AIGNOPSANOIC ACID A] | > 2.5 | > 2.5 | inactive | > 2.5 | > 2.5 | 6.5 (≈ 26 µM) | inactive |  |  |  |
| C[C@H]1CCC[C@]2(C)C(=O)[C@H](C(O)C(=O)O)CC[C@]12C (some centres undefined) [AIGNOPSANOIC ACID B] | > 2.5 | > 2.5 | inactive | > 2.5 | > 2.5 | > 10 | inactive |  |  |  |
| C/C1=C/C(=O)O[C@@H]2C[C@@H](CC[C@H](C)/C=C\C=C\CC1)O[C@@](O)([C@@H]1CSC(=O)N1)C2 [LATRUNCULIN A] | 0.08 (≈ 0.19 µM) | 0.07 (≈ 0.166 µM) | inactive | 0.06 (≈ 0.142 µM) | 0.04 (≈ 0.0949 µM) | 1.2 (≈ 2.85 µM) | Active |  |  |  |
| C=C1C[C@H](C)C[C@@H]2CC=C[C@@H](C/C=C\C(=O)O[C@H]3C[C@@H](O[C@@]3(/C=C/[C@@H]3CC(C)=CCO3)OC)[C@@H](O)[C@@H](O)C1)O2 | > 2.5 | > 2.5 | Active | > 2.5 | > 2.5 | > 10 |  |  |  |  |
| C=C1C[C@H](C)C[C@@H]2CC=C[C@@H](C/C=C\C(=O)O[C@H]3C[C@@H](O[C@H]3/C=C/[C@@H]3CC(C)=CC(=O)O3)[C@@H](O)[C@@H](O)C1)O2 [FIIJIANOLIDE D] | > 2.5 | > 2.5 | Active | > 2.5 | > 2.5 | 1.4 (≈ 2.65 µM) | inactive |  |  |  |
| C=C1C[C@H](C)C[C@@H]2CC=C[C@@H](C/C=C\C(=O)O[C@H]3C[C@@H](O[C@H]3/C=C/[C@@H]3CC(C)=CCO3)[C@@H](O)[C@@H](O)C1)O2 [FIJIANOLIDE A] | 0.04 (≈ 0.0777 µM) | 0.03 (≈ 0.0583 µM) | Active | 0.02 (≈ 0.0389 µM) | 0.02 (≈ 0.0389 µM) | 1.4 (≈ 2.72 µM) | inactive |  |  |  |
| C=C1C[C@H](C)C[C@@H]2CC=C[C@@H](C/C=C\C(=O)O[C@H]([C@@H](O)/C=C/[C@@H]3CC(C)=CCO3)C[C@@H]3O[C@H]3[C@@H](O)C1)O2 [FIJIANOLIDE B] | 0.003 (≈ 0.00583 µM) | 0.003 (≈ 0.00583 µM) | Active | 0.002 (≈ 0.00389 µM) | 0.002 (≈ 0.00389 µM) | 0.08 (≈ 0.155 µM) | inactive |  |  |  |
| COC(=O)/C=C1/CC[C@]2(C)[C@@H](C)CCC[C@]2(C)C1=O [METHYL AIGNOPSANOATE] | > 2.5 | > 2.5 | inactive | > 2.5 | > 2.5 | > 10 | inactive |  |  |  |
| CCCCCCC(C)CCCCCCCCCOC[C@H](O)COC1[C@@H](O)[C@H](O)[C@@H](O)[C@@H]1O (some centres undefined) [SACROTRIDE A] | > 2.5 | > 2.5 | inactive | > 2.5 | > 2.5 | > 10 | inactive |  |  |  |
| COC(CC1=CC[C@]2(C)[C@@H](C)CCC[C@]2(C)C1=O)OC [AIGNOPSANE KETAL] | > 2.5 | > 2.5 | inactive | > 2.5 | > 2.5 | > 10 | inactive |  |  |  |
| C[C@]12CCC[C@](C)(C(=O)O)[C@@H]1CC[C@@]1(C)c3cocc3CC[C@H]21 |  |  |  |  |  |  |  | >90 |  |  |
| C/C1=C/C(=O)O[C@@H]2C[C@@H](CC[C@H](C)/C=C\C(=O)CCC1)O[C@@](O)([C@@H]1CSC(=O)N1)C2 | > 2.5 | > 2.5 | inactive | > 2.5 | > 2.5 | 3.6 (≈ 8.23 µM) | inactive |  |  |  |
| C/C(=C/C(=O)O)CC/C=C/C=C\[C@@H](C)CC[C@@H](O)CCCC(=O)c1csc(=O)[nH]1 [APO LATRUNCULIN T] | > 2.5 | > 2.5 | inactive | > 2.5 | > 2.5 | 4.8 (≈ 11.4 µM) | inactive |  |  |  |
| C=CC/C=C\Cc1csc(C(C)(C)[C@H](O)C/C=C\C(=C)CCNC(=O)OC)n1 [MYCOTHIAZOLE] | 0.7 (≈ 1.73 µM) | 0.01 (≈ 0.0247 µM) | inactive | 1 (≈ 2.47 µM) | 1 (≈ 2.47 µM) | 6.7 (≈ 16.6 µM) | inactive |  |  |  |
| CO[C@H]1/C=C\[C@@H](C)CC[C@@H]2C[C@H](C[C@](O)([C@@H]3CSC(=O)N3)O2)OC(=O)/C=C(/C)CC[C@@H]1O [LATRUNCULOL B] | > 2.5 | > 2.5 | inactive | > 2.5 | > 2.5 | 2 (≈ 4.26 µM) | Active |  |  |  |
| C/C1=C/C(=O)O[C@@H]2C[C@@H](CC[C@H](C)/C=C\[C@H](O)[C@@H](O)CC1)O[C@@](O)([C@@H]1CSC(=O)N1)C2 [LATRUNCULOL A] | 0.65 (≈ 1.43 µM) | 0.31 (≈ 0.68 µM) | inactive | 0.76 (≈ 1.67 µM) | > 2.5 | 0.09 (≈ 0.198 µM) | Active |  |  |  |
| COc1cccc2c1C(=O)c1c(O)c3c(c(O)c1C2=O)C[C@@](O)(C(=O)CO)C[C@@H]3O[C@H]1C[C@H](N)[C@H](O)[C@H](C)O1 |  |  |  |  |  |  |  |  | Active | Active |
| C/C1=C/C(=O)O[C@@H]2C[C@@H](CC[C@H](C)/C=C\CC(=O)CC1)O[C@@](O)([C@@H]1CSC(=O)N1)C2 [LATRUNCULONE B] | 0.8 (≈ 1.83 µM) | 1.18 (≈ 2.7 µM) | inactive | 0.8 (≈ 1.83 µM) | > 2.5 | 1 (≈ 2.29 µM) | Active |  |  |  |

Reference: ChEMBL document CHEMBL1932932, “Natural product libraries to accelerate the high-throughput discovery of therapeutic leads” (J Nat Prod, 2011)
